Reference: ChEMBL document CHEMBL5058577, “EUbOPEN Chemogenomics Library 2 (Multiplex)” (2022)

System: HEK-293T
Assay: Multiplex assay against HEK293T
Format: toxicity, cell-based
Settings: human
Procedure, shortened: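 Live cells were stained at seeding with Hoechst33342, BioTracker Green Microtubule Cytoskeleton Dye, MitoTracker Red and Annexin V Alexa Fluor 680. Following compound addition, they were imaged on a CQ1 microscope at 37°C and 5% CO2 and gated by CellPathfinder machine learning into Hoechst high-intensity objects or normal cells, with normal cells split into healthy, pyknosed or fragmented nuclei and pyknosed cells into mitotic or apoptotic. Tubulin, mitochondrial-mass and membrane-permeability phenotypes are per cents of healthy-nucleus cells.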

[1] = 12 h, 1 µM, compound concentration 1 uM, replicate 1
[2] = 12 h, 1 µM, compound concentration 1 uM, replicate 2
[3] = 12 h, 10 µM, compound concentration 10 uM, replicate 1
[4] = 12 h, 10 µM, compound concentration 10 uM, replicate 2
[5] = 24 h, 1 µM, compound concentration 1 uM, replicate 1
[6] = 24 h, 1 µM, compound concentration 1 uM, replicate 2
[7] = 24 h, 10 µM, compound concentration 10 uM, replicate 1
[8] = 24 h, 10 µM, compound concentration 10 uM, replicate 2
[9] = 48 h, 1 µM, compound concentration 1 uM, replicate 1
[10] = 48 h, 1 µM, compound concentration 1 uM, replicate 2
[11] = 48 h, 10 µM, compound concentration 10 uM, replicate 1
[12] = 48 h, 10 µM, compound concentration 10 uM, replicate 2

C[C@H](N)COC(=O)[C@@H](CCCCN)NC(=O)Cc1c(-c2ccc3ccccc3c2)[nH]c2c1ccc1ccccc12
Population Apoptotic (%) [1]: 22%
Population Fragmented Nuclei (%) [1]: 6%
Population Healthy Nuclei (%) [1]: 82%
Population Hoechst High Intensity Objects (%) [1]: 8%
Population Membrane Permeable-Phenotype (%) [1]: 0%
Population Mitochondria Different-Phenotype (%) [1]: 37%
Population Mitotic Cells (%) [1]: 77%
Population Normal (%) [1]: 91%
Population Pyknosed Nuclei (%) [1]: 10%
Population Tubulin-Different-Phenotype (%) [1]: 27%
Total Cell Count [1]: 458
Population Apoptotic (%) [2]: 51%
Population Fragmented Nuclei (%) [2]: 8%
Population Healthy Nuclei (%) [2]: 74%
Population Mitochondria Different-Phenotype (%) [2]: 65%
Population Mitotic Cells (%) [2]: 48%
Population Pyknosed Nuclei (%) [2]: 16%
Population Tubulin-Different-Phenotype (%) [2]: 30%
Total Cell Count [2]: 291
Population Apoptotic (%) [3]: 41%
Population Fragmented Nuclei (%) [3]: 7%
Population Healthy Nuclei (%) [3]: 78%
Population Hoechst High Intensity Objects (%) [3]: 11%
Population Membrane Permeable-Phenotype (%) [3]: 0%
Population Mitochondria Different-Phenotype (%) [3]: 60%
Population Mitotic Cells (%) [3]: 58%
Population Normal (%) [3]: 88%
Population Pyknosed Nuclei (%) [3]: 14%
Population Tubulin-Different-Phenotype (%) [3]: 54%
Total Cell Count [3]: 435
Population Apoptotic (%) [4]: 61%
Population Fragmented Nuclei (%) [4]: 5%
Population Hoechst High Intensity Objects (%) [4]: 7%
Population Mitochondria Different-Phenotype (%) [4]: 72%
Population Mitotic Cells (%) [4]: 38%
Population Normal (%) [4]: 93%
Population Pyknosed Nuclei (%) [4]: 16%
Population Tubulin-Different-Phenotype (%) [4]: 50%
Total Cell Count [4]: 343
Population Apoptotic (%) [5]: 25%
Population Fragmented Nuclei (%) [5]: 9%
Population Healthy Nuclei (%) [5]: 77%
Population Hoechst High Intensity Objects (%) [5]: 4%
Population Membrane Permeable-Phenotype (%) [5]: 0%
Population Mitochondria Different-Phenotype (%) [5]: 24%
Population Mitotic Cells (%) [5]: 75%
Population Normal (%) [5]: 95%
Population Pyknosed Nuclei (%) [5]: 12%
Population Tubulin-Different-Phenotype (%) [5]: 19%
Total Cell Count [5]: 638
Population Apoptotic (%) [6]: 54%
Population Fragmented Nuclei (%) [6]: 7%
Population Healthy Nuclei (%) [6]: 80%
Population Hoechst High Intensity Objects (%) [6]: 7%
Population Membrane Permeable-Phenotype (%) [6]: 1%
Population Mitochondria Different-Phenotype (%) [6]: 47%
Population Mitotic Cells (%) [6]: 45%
Population Normal (%) [6]: 92%
Population Tubulin-Different-Phenotype (%) [6]: 25%
Total Cell Count [6]: 352
Population Apoptotic (%) [7]: 41%
Population Fragmented Nuclei (%) [7]: 6%
Population Healthy Nuclei (%) [7]: 78%
Population Hoechst High Intensity Objects (%) [7]: 6%
Population Membrane Permeable-Phenotype (%) [7]: 0%
Population Mitochondria Different-Phenotype (%) [7]: 57%
Population Mitotic Cells (%) [7]: 58%
Population Normal (%) [7]: 93%
Population Pyknosed Nuclei (%) [7]: 14%
Population Tubulin-Different-Phenotype (%) [7]: 45%
Total Cell Count [7]: 539
Population Apoptotic (%) [8]: 48%
Population Fragmented Nuclei (%) [8]: 9%
Population Healthy Nuclei (%) [8]: 80%
Population Hoechst High Intensity Objects (%) [8]: 7%
Population Mitochondria Different-Phenotype (%) [8]: 54%
Population Mitotic Cells (%) [8]: 51%
Population Normal (%) [8]: 92%
Population Pyknosed Nuclei (%) [8]: 10%
Population Tubulin-Different-Phenotype (%) [8]: 42%
Total Cell Count [8]: 439
Population Apoptotic (%) [9]: 15%
Population Fragmented Nuclei (%) [9]: 13%
Population Healthy Nuclei (%) [9]: 78%
Population Hoechst High Intensity Objects (%) [9]: 4%
Population Membrane Permeable-Phenotype (%) [9]: 2%
Population Mitochondria Different-Phenotype (%) [9]: 16%
Population Mitotic Cells (%) [9]: 84%
Population Normal (%) [9]: 95%
Population Pyknosed Nuclei (%) [9]: 7%
Population Tubulin-Different-Phenotype (%) [9]: 13%
Total Cell Count [9]: 963
Population Apoptotic (%) [10]: 37%
Population Fragmented Nuclei (%) [10]: 11%
Population Healthy Nuclei (%) [10]: 79%
Population Membrane Permeable-Phenotype (%) [10]: 0%
Population Mitochondria Different-Phenotype (%) [10]: 29%
Population Mitotic Cells (%) [10]: 62%
Population Pyknosed Nuclei (%) [10]: 9%
Population Tubulin-Different-Phenotype (%) [10]: 17%
Total Cell Count [10]: 540
Population Apoptotic (%) [11]: 27%
Population Fragmented Nuclei (%) [11]: 13%
Population Healthy Nuclei (%) [11]: 78%
Population Hoechst High Intensity Objects (%) [11]: 6%
Population Membrane Permeable-Phenotype (%) [11]: 0%
Population Mitochondria Different-Phenotype (%) [11]: 44%
Population Mitotic Cells (%) [11]: 72%
Population Normal (%) [11]: 93%
Population Pyknosed Nuclei (%) [11]: 7%
Population Tubulin-Different-Phenotype (%) [11]: 33%
Total Cell Count [11]: 781
Population Apoptotic (%) [12]: 32%
Population Fragmented Nuclei (%) [12]: 14%
Population Healthy Nuclei (%) [12]: 79%
Population Hoechst High Intensity Objects (%) [12]: 4%
Population Mitochondria Different-Phenotype (%) [12]: 43%
Population Mitotic Cells (%) [12]: 67%
Population Normal (%) [12]: 95%
Population Pyknosed Nuclei (%) [12]: 6%
Population Tubulin-Different-Phenotype (%) [12]: 35%
Total Cell Count [12]: 681
